This is a sample that favours compounds with a hit; in the whole collection about 2.1% have one here.
LMP1 NFkB inh: EBV LMP1-driven NF-kappaB luciferase reporter inhibitors, primary screen, cell-based, luminescence, single point. 0.69% of 350,000 active. inhibition, % at 12.5 µM. LMP1-induced NF-kappaB luciferase reporter cells; in the data active means inhibition above about 41%; inconclusive means no clear call, values can overlap the other calls;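 further: 0% = neutral control wells and 100% = reference inhibitor control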
PAX8 inh HTS: inhibitors of PAX8-driven TPO luciferase reporter, primary screen, RMG-I cells, single concentration. inhibition, % at 12.6 µM. SteadyGlo, 24 h. 1.2% of 360,000 active;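 active means mean replicate inhibition at least 60% with every replicate also reaching 60%; inconclusive means only one of the two criteria is met; inactive means mean below 60% and not all replicates reaching 60%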;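 further: luciferase light reporting Pax8 driven TPO promoter activity; plate controls were median of neutral control wells for no effect and mitoxantrone controls for full effect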
Shn3 3UTR inh: reduction of Shn3 3'UTR firefly luciferase signal, primary screen, Schnurri-3 inhibitor project, cell-based, Clone20 osteoblasts, set 2. Clone20 osteoblast Shn3 3'UTR firefly luciferase, 24 h. inhibition, % at 12.5 µM. 0.52% of 360,000 active;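 active means mean inhibition of at least 75% with every replicate also reaching 75%; inconclusive means mean inhibition at least 75% but some replicate below; inactive means mean inhibition below 75%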;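 further: 0% = median of neutral control wells and 100% = pilot-screen positive control compound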
FN deposit inh: inhibitors of fibronectin matrix deposition, primary screen, AH1F cells, Alexa488-fibronectin fluorescence, plate reader | AH1F fibroblasts, overnight | AID 743247, 2014 | 0.086% of 350,000 active | inhibition, % at 12.6 µM;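 active means mean inhibition across replicates of 30% or more, regardless of how many single replicates reach that level; inconclusive means mean under 30% yet at least half of replicates reach 30%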;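 further: positive control wells lacked labelled fibronectin entirely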
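Material – AH1F fibroblast monolayer, labelled fibronectin deposition · Reagent – labelled fibronectin 24 nM · Timing – 1 h adhesion, overnight exposure · Measured by – fluorescence at 485 nm excitation, 525 nm emission · Read-out – inhibition of fibronectin deposition signal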
EWS-Fli block: EWS/Fli-driven NR0B1 reporter inhibitors, primary screen, A673 cells, NR0B1 luciferase, luminescence, MLPCN library | viability-normalised | inhibition, % at 12.6 µM | 0.67% of 350,000 active | AID 651661, 2012;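 active means mean inhibition of at least 50% after viability correction, with every replicate also passing that limit; inconclusive means mean reaches 50% but only one of two replicates passes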;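 further: firefly luciferase signal divided by Alamar Blue viability fluorescence both relative to DMSO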
aSyn 5UTR inh: MLPCN primary screen, SNCA 5' untranslated region; inhibition, % (tested at 7.5 µM); AID 1813, 2009; alpha-synuclein 5'UTR reporter, inhibitor activity; 0.82% of 300,000 active; in the data active means inhibition above about 60%; inconclusive means no clear call, values can overlap the other calls;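 further: H4 neuroglioblastoma cells stably carrying SNCA 5'UTR luciferase fusion; 0% = DMSO wells and 100% = positive control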
* = called active by the depositor; ? = inconclusive; · = not tested or not shown; ! = a repeat was not active.

SMILES	LMP1 NFkB inh	PAX8 inh HTS	Shn3 3UTR inh	FN deposit inh	EWS-Fli block	aSyn 5UTR inh
COc1ccc(-c2cnc3c(c2)C(=O)N([C@@H](C)CO)C[C@@H](C)[C@@H](CN(C)C(=O)C2CCCCC2)O3)cc1	·	12	·	·	-10	·
COc1ccc(-n2c(C)cc(C3=NNC(=NC4CC4)SC3)c2C)cc1	-3	-52	37	-17	10	·
c1ccc(CN2CCC(CNc3ncnc4ccccc34)C2)cc1 (stereo unspecified)	21	·	77	3	13	·
COc1ccc(/C=C/C(=O)OCC(=O)Nc2ccc(OC)c(S(=O)(=O)N3CCCCC3)c2)cc1	-11	32	-4	2	2	3
CCCN1CCC(=NNc2ccc(S(=O)(=O)N3CCOCC3)cc2[N+](=O)[O-])CC1	4	12	12	0	·	64*
O=C(Nc1ccc(F)cc1)N1C[C@@H]2N[C@H](C1)C2c1ccc(-c2ccccc2F)cc1 (stereo partly specified)	·	108*!	·	3	-4	·
S=C(NCC1CCCO1)Nc1ccc(Cl)cc1Cl (stereo unspecified)	-13	-89	-54	30*	·	-87
C/C(=N\OCC(=O)NCC(F)(F)F)c1cc2ccccc2o1	-20	84*	-65	0	-71	-76
C[C@@H]1CCCCO[C@H](CN(C)C(=O)C2CCCCC2)[C@@H](C)CN([C@@H](C)CO)C(=O)c2cc(NC(=O)CCCN(C)C)ccc2O1	·	0	·	·	-4	·
COc1ccc(N2CCN(CCNC(=O)CCCn3c(=O)[nH]c4cc(Cl)ccc4c3=O)CC2)cc1	81*	·	-2	·	·	16
Cc1ccc(S(=O)(=O)Nc2ccc3c(c2)C(=O)N([C@@H](C)CO)C[C@H](C)[C@H](CN(C)C(=O)c2ccncc2)OCCCC[C@H](C)O3)cc1	·	8	·	-17	3	·
Cc1ccnc(N2C(=O)c3ccccc3C2=O)c1	·	20	-2	-1	4	11
Cc1cc(C(=O)N/N=C/c2ccc(C)o2)c2ccccc2n1	6	26	23	5	·	65*
C[C@@H]1CN([C@@H](C)CO)C(=O)Cc2cc(NC(=O)Nc3ccc(C(F)(F)F)cc3)ccc2O[C@H]1CN(C)Cc1ccc(Oc2ccccc2)cc1	·	94*	·	·	6	·
O=[N+]([O-])c1ccc(/C=C/c2ccc3ccccc3n2)cc1	4	-19	20	7	59*	46
C[C@H](CO)N1C[C@H](C)[C@@H](CN(C)C(=O)NC2CCCCC2)Oc2c(NC(=O)c3nc4ccccc4s3)cccc2C1=O	·	·	·	15	3	·
CCN1[C@@H]2c3ccc(-c4cccc(F)c4)c(=O)n3C[C@@H]2[C@@H](CO)[C@@H]1C(=O)N[C@@H](C)c1ccccc1	·	·	·	·	1	·
COc1ccc(C#Cc2ccc3c(c2)[C@H]2[C@H](CCN2Cc2ccncc2)[C@@H](CO)N3)cc1	·	·	·	-4	·	·
Cc1cccc(C)c1OCC(=O)OCC(=O)Nc1ccc(Cl)cn1	-4	-4	-4	-2	3	·
COc1cccc(S(=O)(=O)N2CCCCN3[C@H](CO)[C@H](c4ccc(C5=CCCCC5)cc4)[C@H]3C2)c1	·	15	·	·	-1	·
C/C(=N\NC(=O)c1nnn(-c2nonc2N)c1CN(C)c1ccccc1)c1ccccn1	15	·	92*	·	·	88*
Cc1cccc(-c2ccc(C3[C@@H]4CN(C(=O)Nc5ccccc5)C[C@H]3N4)cc2)c1 (stereo partly specified)	·	-3	·	3	27	·
CCCCCCN(C(=O)CCCCCN1C(=O)NC(c2ccc(-c3ccccc3)cc2)C(C(=O)OCc2ccccc2)=C1C)C(C(=O)NCCCC)c1ccccn1 (stereo unspecified)	·	80*	·	8	7	24
Oc1ccc(N=Nc2ccc(Br)cc2)c(O)c1	-1	-27	-58	-7	-46	-226
CCC(=O)NCc1nc2ccccc2n1Cc1ccccc1F	-1	·	0	0	·	-6
SMILES	LMP1 NFkB inh	PAX8 inh HTS	Shn3 3UTR inh	FN deposit inh	EWS-Fli block	aSyn 5UTR inh
COc1ccc(-c2cn(CC[C@H]3CC[C@H](NC(=O)Cc4ccccn4)[C@@H](CO)O3)nn2)cc1	·	86*	·	·	-8	·
COc1ccc(CN(C)C[C@H]2OCCCC[C@@H](C)Oc3ccc(NS(=O)(=O)c4ccc(OC)cc4)cc3C(=O)N([C@@H](C)CO)C[C@@H]2C)cc1	·	24	·	-20	69*	·
Cn1c(CCN2CCCC2)nc2cc(NS(=O)(=O)c3ccc(Cl)cc3)ccc21	-4	101*	-3	1	29	-11
C/C=C/c1ccc([C@@H]2[C@@H](CO)N(Cc3nccs3)C23CN(CC2CCCC2)C3)cc1	·	·	·	-4	·	·
C[C@@H]1CN([C@H](C)CO)S(=O)(=O)c2ccc(-c3cccnc3)cc2O[C@H]1CN(C)C(=O)C1CCC1	·	·	·	5	-1	·
O=[N+]([O-])c1nn(-c2ccccc2)n(O)c1=NC1CCN(Cc2ccccc2)CC1	-7	27	-1	-3	41	76*
CCNC(=O)N(CC)C[C@H]1N[C@@](Cc2ccccc2)(C(=O)OC)[C@H]2C(=O)N(C)C(=O)[C@@H]12	65*	13	0	-3	4	·
C=CCN(c1ccccc1OC)S(=O)(=O)c1ccc(Cl)c(C(=O)Nc2ccc(N3CCOCC3)cc2)c1	14	-6	1	-17	11	89*
O=C(NCC1CCCCC1)[C@@H]1[C@@H](CO)[C@@H]2Cn3c(ccc(-c4cccnc4)c3=O)[C@H]1N2	·	·	·	·	5	·
CNCCNC[C@H](Cc1cccc2ccccc12)NCCc1ccccc1	-3	-11	-12	5	-13	·
C/C=C/c1ccc([C@H]2[C@@H](CO)N[C@@H]2CNC(=O)CC2CC2)cc1	·	-8	·	-10	-1	·
COC(=O)c1[nH]c2c(c1C)C(=O)CC(c1cccs1)C2 (stereo unspecified)	2	·	4	·	·	85*
Cc1ccc(S(=O)(=O)N(C)C[C@H]2Oc3ccc(NC(=O)CCCN(C)C)cc3CC(=O)N([C@H](C)CO)C[C@H]2C)cc1	·	-1	·	·	1	·
C[C@@H]1CN([C@@H](C)CO)C(=O)Cc2cc(NC(=O)Nc3ccc(F)cc3)ccc2O[C@H]1CN(C)Cc1ccc(Cl)c(Cl)c1	·	105*	·	2	40	·

Screening results from PubChem BioAssay.
